Calls of active or inactive are those of the source. The calls are words filed in the database; no cut-off is given here.
Tests used:
[1] = target: T1, Protein deacetylase HDAC6 (Homo sapiens) (UniProt Q9UBN7); assay: Inhibition of HDAC6 in human HCT116 cells assessed as increase in alpha tubulin acetylation at 0.01 to 1 uM after 24 hrs by Western blot analysis; type: cell-based; settings: HCT-116
T1 sequence (whole entry): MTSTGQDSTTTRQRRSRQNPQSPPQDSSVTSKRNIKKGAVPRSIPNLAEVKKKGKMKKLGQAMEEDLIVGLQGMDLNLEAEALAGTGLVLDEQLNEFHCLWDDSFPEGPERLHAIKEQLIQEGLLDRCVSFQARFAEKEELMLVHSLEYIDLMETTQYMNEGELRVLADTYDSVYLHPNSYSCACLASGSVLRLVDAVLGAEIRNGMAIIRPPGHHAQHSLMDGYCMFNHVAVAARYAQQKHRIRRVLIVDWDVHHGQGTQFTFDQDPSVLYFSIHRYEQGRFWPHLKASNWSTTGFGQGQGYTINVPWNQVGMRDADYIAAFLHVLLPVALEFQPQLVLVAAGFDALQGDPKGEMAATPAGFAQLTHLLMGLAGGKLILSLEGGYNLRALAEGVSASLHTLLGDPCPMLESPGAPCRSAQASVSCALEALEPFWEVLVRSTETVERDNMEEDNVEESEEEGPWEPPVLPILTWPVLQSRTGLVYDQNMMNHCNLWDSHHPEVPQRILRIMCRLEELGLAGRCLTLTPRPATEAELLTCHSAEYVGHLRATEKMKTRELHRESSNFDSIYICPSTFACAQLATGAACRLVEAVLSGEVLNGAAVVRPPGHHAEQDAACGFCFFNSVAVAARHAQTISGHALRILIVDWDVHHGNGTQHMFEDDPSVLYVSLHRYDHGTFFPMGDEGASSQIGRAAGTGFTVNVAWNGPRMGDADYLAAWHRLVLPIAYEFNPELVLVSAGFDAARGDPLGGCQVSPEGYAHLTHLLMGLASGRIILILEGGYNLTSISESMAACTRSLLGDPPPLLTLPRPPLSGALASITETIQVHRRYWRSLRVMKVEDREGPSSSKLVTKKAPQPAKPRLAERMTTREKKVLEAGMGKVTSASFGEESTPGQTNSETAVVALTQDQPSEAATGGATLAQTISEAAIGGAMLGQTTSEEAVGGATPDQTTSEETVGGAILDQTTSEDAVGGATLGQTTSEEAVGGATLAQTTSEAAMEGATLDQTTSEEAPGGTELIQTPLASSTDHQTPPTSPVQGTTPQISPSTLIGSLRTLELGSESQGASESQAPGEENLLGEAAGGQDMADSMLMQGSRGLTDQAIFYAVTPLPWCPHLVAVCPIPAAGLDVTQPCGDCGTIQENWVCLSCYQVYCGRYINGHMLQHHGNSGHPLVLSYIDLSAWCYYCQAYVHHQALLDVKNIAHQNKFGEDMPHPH
Outline: (§1)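 HCT116 cells treated 24 h with 10 nM, 100 nM or 1 µM compound, with DMSO as vehicle control. Acetylation of histone or α-tubulin was measured by Western blot of whole-cell lysates, detected with infrared dye-conjugated secondary antibodies and infrared scanning.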

[2] = target: T1, Protein deacetylase HDAC6 (Homo sapiens); assay: Inhibition of recombinant HDAC6 at 1 uM after 1 hr by fluorimetric assay
Outline: (§2)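 Fluor de Lys fluorimetric deacetylase assay run per the kit protocol. Inhibitor, enzyme and substrate were incubated 1 h, then developer was added and incubated before reading. Recombinant HDAC1 or HDAC6 was tested at 1 µM inhibitor; HeLa nuclear extract served as the class 1/2 HDAC source. Analogue + substrate + developer was the signal control. Three experiments, each in triplicate; SD of triplicates.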

[3] = target: Histone deacetylase 1 (Homo sapiens) (UniProt Q13547); assay: Inhibition of recombinant HDAC1 at 1 uM after 1 hr by fluorimetric assay; outline: as §2
[4] = target: T1, Protein deacetylase HDAC6 (Homo sapiens); assay: Inhibition of recombinant human HDAC6 after 1 hr by fluorimetric assay
[5] = target: Histone deacetylase 1 (Homo sapiens) (UniProt Q13547); assay: Inhibition of HDAC1 from human HeLa nuclear extract after 1 hr by fluorimetric assay; outline: as §2
[6] = target: Histone deacetylase 1 (Homo sapiens) (UniProt Q13547); assay: Inhibition of HDAC1 in human HCT116 cells assessed as increase in histone H3 acetylation at 10 nM after 24 hrs by Western blot analysis; type: cell-based; settings: HCT-116; outline: as §1
[7] = target: Histone deacetylase 1 (Homo sapiens) (UniProt Q13547); assay: Inhibition of HDAC1 in human HCT116 cells assessed as increase in histone H3 acetylation at 1 uM after 24 hrs by Western blot analysis; type: cell-based; settings: HCT-116; outline: as §1
HCT-116 [8] = assay: Growth inhibition of human HCT116 cells at 5 uM after 96 hrs by MTS assay; type: functional, cell-based
Outline: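 HCT116 cells seeded at 3 × 10^4 cells/well in quadruplicate and left to attach overnight. Medium was replaced with fresh medium containing compound at 10 nM, 100 nM, 1 µM or 5 µM, then incubated 96 h at 37 °C in 5% CO2. MTS reagent was added for 1.5 h at 37 °C and absorbance read at 490 nm.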

HCT-116 [9] = assay: Growth inhibition of human HCT116 cells after 96 hrs by MTS assay; type: functional; settings: HCT-116, 96 h
Outline: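 HCT116 cells seeded at 3 × 10^4 cells/well in quadruplicate and allowed to attach overnight. Medium then replaced with fresh medium containing compound (10 nM, 100 nM, 1 µM, 5 µM). Cells incubated 96 h at 37 °C, 5% CO2. MTS reagent (CellTiter 96 One Solution) added for 1.5 h at 37 °C, then absorbance read at 490 nm. GI50 estimated from the growth curves.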

[10] = target: Histone deacetylase 1 (Homo sapiens) (UniProt Q13547); settings: HCT-116, 100 nM

Chain of Histone deacetylase 1 (Homo sapiens) (Q13547 whole entry): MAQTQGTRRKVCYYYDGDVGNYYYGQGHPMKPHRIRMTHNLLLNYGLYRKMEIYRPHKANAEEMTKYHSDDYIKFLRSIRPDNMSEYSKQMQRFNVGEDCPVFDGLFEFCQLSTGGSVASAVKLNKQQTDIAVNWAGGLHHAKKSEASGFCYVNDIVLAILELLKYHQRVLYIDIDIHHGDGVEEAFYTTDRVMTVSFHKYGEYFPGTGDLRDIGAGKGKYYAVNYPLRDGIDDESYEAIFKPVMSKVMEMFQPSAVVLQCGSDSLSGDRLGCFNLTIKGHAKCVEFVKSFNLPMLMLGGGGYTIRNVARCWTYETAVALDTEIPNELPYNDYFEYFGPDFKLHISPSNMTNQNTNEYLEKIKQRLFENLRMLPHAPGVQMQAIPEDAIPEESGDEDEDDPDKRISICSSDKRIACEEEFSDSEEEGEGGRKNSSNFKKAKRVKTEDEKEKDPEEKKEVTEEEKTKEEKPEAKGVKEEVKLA

| inhibition [1] | inhibition [2] | inhibition [3] | inhibition [4] | inhibition [5] | inhibition [6] | inhibition [7] | SMILES | growth inhibition (GI) (HCT-116 [8]) | GI50 (HCT-116 [9]) | inhibition [10] |
| --- | --- | --- | --- | --- | --- | --- | --- | --- | --- | --- |
| inactive | 50% | 80% | Active | Active | inactive | Active | CC(C)[C@@H]1NC(=O)[C@]2(C)CSC(=N2)c2csc(n2)CNC(=O)C[C@@H](/C=C/CCSCc2cccs2)OC1=O | Active |  |  |
| inactive | 50% | 30% | Active | Active | inactive |  | CC(C)[C@@H]1NC(=O)[C@]2(C)CSC(=N2)c2csc(n2)CNC(=O)C[C@@H](/C=C/CCSCc2ccccc2O)OC1=O | Active |  |  |
| inactive | 50% | 80% | Active | Active | inactive | Active | CC(C)[C@@H]1NC(=O)[C@]2(C)CSC(=N2)c2csc(n2)CNC(=O)C[C@@H](/C=C/CCSCc2ccccn2)OC1=O |  | 1000 nM |  |

| SMILES | inhibition [1] | inhibition [2] | inhibition [3] | inhibition [4] | inhibition [5] | inhibition [6] | inhibition [7] | growth inhibition (GI) (HCT-116 [8]) | GI50 (HCT-116 [9]) | inhibition [10] |
| --- | --- | --- | --- | --- | --- | --- | --- | --- | --- | --- |
| CCCCCCCC(=O)SCC/C=C/[C@@H]1CC(=O)NCc2nc(cs2)C2=N[C@@](C)(CS2)C(=O)N[C@@H](C(C)C)C(=O)O1 [LARGAZOLE] | inactive | 50% | Active | Active | Active | inactive |  |  | 10 nM | Active |
